Measured values from PMC11406655 (Therapeutic Advances in Hematology, 2024).
Several values for one entry are separate records, joined by “and”; a condition that tells them apart may be missing. Equal values may be shown once.

How the values were obtained:
Assay type in all cases: in vivo, human
[1] = tested on: symmetrical dimethylarginine (SDMA) in bone marrow biopsies; experiment: SDMA in bone marrow biopsies by immunohistochemistry; details: for Mean percentage decrease in SDMA in bone marrow biopsies: after 29 days of treatment
Outline: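 Adults with relapsed/refractory MDS, CMML or secondary AML took the test compound orally once daily (400 or 300 mg) with water only, every day of 28-day cycles. Bone marrow biopsies were taken predose and 29 days after treatment began, formalin-fixed and paraffin-embedded. SDMA loss was assessed by immunohistochemistry.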

[2] = tested on: patients with relapsed and/or refractory MDS, CMML, or AML; experiment: Safety: adverse events, dose-limiting toxicities and deaths
Outline: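 Open-label, multicenter part 1 in adults with relapsed/refractory MDS, CMML or secondary AML. The 300 mg dose-expansion cohort took the test compound orally once daily with water only, at about the same time (±4 h), on every day of 28-day cycles. Deaths were split into ⩽30 days or >30 days after the last dose. The analysis covered all patients given at least one dose.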

[3] = Plasma pharmacokinetics of GSK3326595
[4] = tested on: patients with relapsed and/or refractory MDS, CMML, or AML; experiment: Clinical response per International Working Group criteria, PFS and OS

## CC(=O)N1CCC(Nc2cc(C(=O)NC[C@H](O)CN3CCc4ccccc4C3)ncn2)CC1 [GSK3326595]
[1]; 300-mg cohort, 7 patients
  Mean percentage decrease in SDMA in bone marrow biopsies: 84.63%
[1]; 400-mg cohort, 4 patients
  Mean percentage decrease in SDMA in bone marrow biopsies: 85.75%
[1]; day 29, 300-mg cohort
  Maximum observed decrease in tumor SDMA: 97.8%
[1]; day 29, 400-mg cohort
  Maximum observed decrease in tumor SDMA: 100%
[2]; 300 mg, n = 17
  Died (during the study): 14 (82%) n (%)
  GSK3326595-related TEAE: AE leading to study treatment withdrawn: 2 (12) n (%)
  GSK3326595-related TEAE: Anemia: 2 (12) n (%)
  GSK3326595-related TEAE: Any SAE: 3 (18) n (%)
  GSK3326595-related TEAE: Any TEAEs: 13 (76) n (%)
  GSK3326595-related TEAE: Any grade 3/4 TEAE: 8 (47%) n (%) and 8 (47) n (%)
  GSK3326595-related TEAE: Decreased appetite: 3 (18) n (%)
  GSK3326595-related TEAE: Decreased platelet count: 5 (29) n (%)
  GSK3326595-related TEAE: Dysgeusia: 4 (24) n (%)
  GSK3326595-related TEAE: Fatal SAE: 1 (6) n (%)
  GSK3326595-related TEAE: Fatigue: 2 (12) n (%)
  GSK3326595-related TEAE: Nausea: 4 (24) n (%)
  GSK3326595-related TEAE: Neutrophil count decreased: 2 (12) n (%)
  GSK3326595-related TEAE: Thrombocytopenia: 2 (12) n (%)
  TEAE: AE leading to dose interruption: 10 (59) n (%)
  TEAE: AE leading to dose reduction: 1 (6) n (%)
  TEAE: AE leading to study treatment withdrawn: 3 (18) n (%)
  TEAE: Anemia: 7 (41) n (%)
  TEAE: Any AE: 17 (100) n (%)
  TEAE: Any SAE: 12 (71) n (%)
  TEAE: Decreased appetite: 4 (24) n (%)
  TEAE: Decreased platelet count: 8 (47) n (%)
  TEAE: Diarrhea: 7 (41) n (%)
  TEAE: Dysgeusia: 7 (41) n (%)
  TEAE: Dyspnea: 6 (35) n (%)
  TEAE: Fatal SAE: 5 (29%) n (%) and 5 (29) n (%)
  TEAE: Fatigue: 6 (35) n (%)
  TEAE: Nausea: 5 (29) n (%)
[2]; 400 mg, n = 13
  Died (during the study): 11 (85%) n (%)
  GSK3326595-related TEAE: AE leading to study treatment withdrawn: 0 n (%)
  GSK3326595-related TEAE: Anemia: 1 (8) n (%)
  GSK3326595-related TEAE: Any SAE: 3 (23) n (%)
  GSK3326595-related TEAE: Any TEAEs: 9 (69) n (%)
  GSK3326595-related TEAE: Any grade 3/4 TEAE: 5 (38%) n (%) and 5 (38) n (%)
  GSK3326595-related TEAE: Decreased appetite: 1 (8) n (%)
  GSK3326595-related TEAE: Decreased platelet count: 3 (23) n (%)
  GSK3326595-related TEAE: Dysgeusia: 3 (23) n (%)
  GSK3326595-related TEAE: Fatal SAE: 0 n (%)
  GSK3326595-related TEAE: Fatigue: 4 (31) n (%)
  GSK3326595-related TEAE: Nausea: 2 (15) n (%)
  GSK3326595-related TEAE: Neutrophil count decreased: 2 (15) n (%)
  GSK3326595-related TEAE: Thrombocytopenia: 1 (8) n (%)
  TEAE: AE leading to dose interruption: 10 (77) n (%)
  TEAE: AE leading to dose reduction: 5 (38) n (%)
  TEAE: AE leading to study treatment withdrawn: 4 (31) n (%)
  TEAE: Anemia: 3 (23) n (%)
  TEAE: Any AE: 13 (100) n (%)
  TEAE: Any SAE: 11 (85) n (%)
  TEAE: Decreased appetite: 5 (38) n (%)
  TEAE: Decreased platelet count: 4 (31) n (%)
  TEAE: Diarrhea: 6 (46) n (%)
  TEAE: Dysgeusia: 3 (23) n (%)
  TEAE: Dyspnea: 5 (38) n (%)
  TEAE: Fatal SAE: 9 (69%) n (%) and 9 (69) n (%)
  TEAE: Fatigue: 7 (54) n (%)
  TEAE: Nausea: 4 (31) n (%)
[2]; 300-mg cohort
  Deaths >30 days from last dose of study treatment (number): 6
  Deaths ⩽30 days from last dose of study treatment (number): 8
[2]; 400-mg cohort
  Deaths >30 days from last dose of study treatment (number): 5
  Deaths ⩽30 days from last dose of study treatment (number): 6
[2]; Total, N = 30
  Deaths >30 days from last dose of study treatment: 11 (37%) n (%)
  Deaths ⩽30 days from last dose of study treatment: 47%
  Died (during the study): 25 (83%) n (%)
  GSK3326595-related AE: decreased platelet count: 27%
  GSK3326595-related AE: dysgeusia: 23%
  GSK3326595-related AE: fatigue: 20%
  GSK3326595-related AE: nausea: 20%
  GSK3326595-related TEAE with maximum grade of 3 or 4: decreased neutrophil count: 4 (13%) n (%)
  GSK3326595-related TEAE with maximum grade of 3 or 4: decreased platelet count: 6 (20%) n (%)
  GSK3326595-related TEAE with maximum grade of 3 or 4: thrombocytopenia: 3 (10%) n (%)
  GSK3326595-related TEAE: AE leading to study treatment withdrawn: 2 (7) n (%)
  GSK3326595-related TEAE: Anemia: 3 (10%) n (%) and 3 (10) n (%)
  GSK3326595-related TEAE: Any SAE: 6 (20%) n (%) and 6 (20) n (%)
  GSK3326595-related TEAE: Any TEAEs: 22 (73) n (%)
  GSK3326595-related TEAE: Any grade 3/4 TEAE: 13 (43) n (%)
  GSK3326595-related TEAE: Decreased appetite: 4 (13%) n (%) and 4 (13) n (%)
  GSK3326595-related TEAE: Decreased platelet count: 8 (27%) n (%) and 8 (27) n (%)
  GSK3326595-related TEAE: Dysgeusia: 7 (23%) n (%) and 7 (23) n (%)
  GSK3326595-related TEAE: Fatal SAE: 1 (3) n (%)
  GSK3326595-related TEAE: Fatigue: 6 (20%) n (%) and 6 (20) n (%)
  GSK3326595-related TEAE: Nausea: 6 (20%) n (%) and 6 (20) n (%)
  GSK3326595-related TEAE: Neutrophil count decreased: 4 (13%) n (%) and 4 (13) n (%)
  GSK3326595-related TEAE: Thrombocytopenia: 3 (10%) n (%) and 3 (10) n (%)
  Patients who died during the study: 83%
  SAE: anemia: 3 (10%) n (%)
  SAE: febrile neutropenia: 5 (17%) n (%)
  SAE: pneumonia: 4 (13%) n (%)
  SAE: sepsis: 8 (27%) n (%)
  SAE: thrombocytopenia: 3 (10%) n (%)
  TEAE with maximum grade of 3 or 4: anemia: 8 (27%) n (%)
  TEAE with maximum grade of 3 or 4: decreased neutrophil count: 7 (23%) n (%)
  TEAE with maximum grade of 3 or 4: decreased platelet count: 11 (37%) n (%)
  TEAE with maximum grade of 3 or 4: dyspnea: 4 (13%) n (%)
  TEAE with maximum grade of 3 or 4: fatigue: 4 (13%) n (%)
  TEAE with maximum grade of 3 or 4: febrile neutropenia: 6 (20%) n (%)
  TEAE with maximum grade of 3 or 4: hypotension: 4 (13%) n (%)
  TEAE with maximum grade of 3 or 4: pneumonia: 6 (20%) n (%)
  TEAE with maximum grade of 3 or 4: thrombocytopenia: 5 (17%) n (%)
  TEAE: AE leading to dose interruption: 20 (67) n (%)
  TEAE: AE leading to dose reduction: 6 (20) n (%)
  TEAE: AE leading to study treatment withdrawn: 7 (23) n (%)
  TEAE: Anemia: 10 (33%) n (%) and 10 (33) n (%)
  TEAE: Any AE: 30 (100) n (%)
  TEAE: Any SAE: 23 (77) n (%)
  TEAE: Decreased appetite: 9 (30%) n (%) and 9 (30) n (%)
  TEAE: Decreased platelet count: 12 (40%) n (%) and 12 (40) n (%)
  TEAE: Diarrhea: 13 (43%) n (%) and 13 (43) n (%)
  TEAE: Dysgeusia: 10 (33%) n (%) and 10 (33) n (%)
  TEAE: Dyspnea: 11 (37%) n (%) and 11 (37) n (%)
  TEAE: Fatal SAE: 14 (47) n (%)
  TEAE: Fatigue: 13 (43%) n (%) and 13 (43) n (%)
  TEAE: Nausea: 9 (30%) n (%) and 9 (30) n (%)
  TEAE: thrombocytopenia: 5 (17%) n (%)
  Treatment-related SAE: decreased neutrophil count: 3 (10%) n (%)
[2]; Total, N = 30, n = 2
  Study treatment discontinued due to sepsis: 7%
[3]; 300 and 400 mg
  Dose proportionality of exposure: dose-proportional
[3]; human, plasma, po, 400 mg
  half-life: 4 to 6 h
[3]; human, plasma, po, 400 mg, Tmax, 300 and 400 mg once daily
  Tmax: ~2 h
[4]; 300 mg once daily oral, n = 17
  Best overall response: CR: 0 n (%)
  Best overall response: Disease progression: 9 (53) n (%)
  Best overall response: HI: 0 n (%)
  Best overall response: Not evaluable: 3 (18) n (%)
  Best overall response: PR: 0 n (%)
  Best overall response: SD: 4 (24) n (%)
  Best overall response: SD lasting <8 weeks: 2 (12) n (%)
  Best overall response: SD lasting ⩾8 weeks: 2 (12) n (%)
  Best overall response: mCR: 1 (6) n (%)
  Clinical benefit rate (CR + mCR + PR + SD ⩾8 weeks + HI): 3 (18) n (%)
  Overall response rate (CR + mCR + PR): 1 (6) n (%)
[4]; 400 mg once daily oral, n = 13
  Best overall response: CR: 0 n (%)
  Best overall response: Disease progression: 4 (31) n (%)
  Best overall response: HI: 0 n (%)
  Best overall response: Not evaluable: 4 (31) n (%)
  Best overall response: PR: 0 n (%)
  Best overall response: SD: 5 (38) n (%)
  Best overall response: SD lasting <8 weeks: 3 (23) n (%)
  Best overall response: SD lasting ⩾8 weeks: 2 (15) n (%)
  Best overall response: mCR: 0 n (%)
  Clinical benefit rate (CR + mCR + PR + SD ⩾8 weeks + HI): 2 (15) n (%)
[4]; 1 patient, plain language summary
  Duration of complete marrow remission: approximately 8 months
[4]; Total, 400 or 300 mg once daily oral, N = 30
  Clinical benefit rate (CR + mCR + PR + SD ⩾8 weeks + HI): 5 (17) n (%)
[4]; Total, N = 30
  Best overall response: CR: 0 n (%)
  Best overall response: Disease progression: 13 (43) n (%)
  Best overall response: HI: 0 n (%)
  Best overall response: Not evaluable: 7 (23) n (%)
  Best overall response: PR: 0 n (%)
  Best overall response: SD: 9 (30) n (%)
  Best overall response: SD lasting <8 weeks: 5 (17) n (%)
  Best overall response: SD lasting ⩾8 weeks: 4 (13%) n (%) and 4 (13) n (%)
  Best overall response: mCR: 1 (3%) n (%) and 1 (3) n (%)
  Overall response rate (CR + mCR + PR): 1 (3) n (%)
  Patients meeting CBR criteria: 17%
  Patients not evaluable: 23%
  Patients with disease progression while on study treatment: 43%
[4]; one patient with MDS, 300-mg cohort
  Duration of mCR: 245 days
